Rows were chosen to be rich in hits. Some 4% of all compounds tested hit in one or more screens of this group.
Cl transport mod: modulates chloride dependent transport by human KCC2; B-score of Tl+ flux slope (higher = more flux/activation; lower = inhibition) at 10 µM; Q9H2X9; KCC2 cells, thallium flux FluoZin-2 fluorescence; 190,000 compounds, 2.2% hits;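 active means thallium flux slope and its plate-corrected score both differing from the plate sample mean at a set confidence after two filtering rounds, in either direction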;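 further: slope of fluorescence scaled to starting intensity during 10 to 20 s after thallium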
MT stabilize HCS: microtubule stabilizers in HeLa cells; HeLa tubulin immunostaining HCS, 24 h; share of cells brighter than vehicle mean+2SD; % tubulin-high responders, % at 10 µM; 200,000 compounds, 0.83% hits; AID 2205;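 active means plate Z-score above 3 for both tubulin-high and condensed-nucleus cell shares, with cell loss under 80%, at 10 µM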;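 further: anti alpha tubulin signal scored within the nucleus-defined area of each cell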
WT yeast gro inh: growth inhibition of WT yeast, mitochondrial fusion screen | 190,000 compounds, 2.1% hits | inhibition, % at 10 µM | mitochondrial fusion phenotypic screen, WT strain | AID 1362; in the data active means inhibition above about 58%; tested in S. cerevisiae
Pf gametocyte: P. falciparum stage V gametocyte viability inhibition. P. falciparum stage V gametocytes, ATP luminescence, 24 h. inhibition, % at 10.9 µM. AID 743093. 150,000 compounds, 0.065% hits;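 active means inhibition above the mean plus 3 SD of compounds within the control limits, set per campaign, cut at about 38% in these data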;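 further: 0% = DMSO wells and 100% = medium only without gametocytes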
b-catenin transl: beta-catenin nuclear translocation modulation; HeLa beta-catenin nuclear translocation, immunofluorescence imaging; nuclear translocation activity, % at 5 µM; 190,000 compounds, 0.3% hits; AID 1665;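 active means nuclear translocation activity above 50% at 5 µM, with a well cell count of 50 or more; inconclusive means wells under 50 cells across six images, flagged as toxic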;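 further: per-cell ratio of nuclear to cytoplasmic median beta-catenin stain intensity; plate controls were DMSO negative control for no effect and GSK-3 inhibitor IX positive control for full effect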
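System: HeLa cells, endogenous beta-catenin; compound dosing: 5 µM primary single dose, 0.1% DMSO, 0.02–20 µM confirmation series; incubation: 24 h compound exposure at 37°C, 5% CO2; signal: beta-catenin immunofluorescence imaging with DAPI; evaluation: % activation, nuclear-to-cytoplasmic median beta-catenin signal ratio per cell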
KCC2 sec1: confirmation of human KCC2 transport modulators; 3,700 compounds, 15% hits; normalised thallium flux (F/F0 slope) at 10 µM; HEK293-KCC2, thallium flux, FluoZin2 fluorescence; hits give high values; shares compounds with Cl transport mod; AID 1713;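 active means thallium flux slope above the same plate's solvent-only control mean plus 3 SD; inconclusive means the two replicate wells disagree; inactive means no significant difference from solvent-only control wells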
KCC2 bumet counter: thallium flux despite bumetanide block in KCC2 cells, secondary assay 3; shares compounds with Cl transport mod; HEK293-KCC2 + bumetanide/ouabain, thallium flux FluoZin2; hits give high values; normalized thallium flux at 10 µM; 3,700 compounds, 49% hits; AID 1714;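 active means thallium entry rate above the same plate's blocked-transporter control wells by more than 3 SD; inconclusive means the two repeat wells disagree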;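 further: raw slope of fluorescence over initial fluorescence between 10 and 20 s after thallium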
KCC2 sec2: confirmation of human KCC2 transport modulators | normalized thallium flux at 10 µM | 3,700 compounds, 23% hits | HEK293-KCC2, thallium flux FluoZin2 fluorescence; actives lie on both sides; F/F0 rise rate, 10–20 s post-thallium | AID 1715 | shares compounds with Cl transport mod;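 active means thallium flux slope more than 3 SD above or below the plate's solvent-only control mean, mostly below; inconclusive means the two repeat wells disagreed; inactive means no significant shift from solvent-only controls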;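 further: raw slope with 0.1% DMSO as baseline and bumetanide as block control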
HEK293 Tl flux: counter-screen for KCC2 modulators: effect in parental HEK293 cells | shares compounds with Cl transport mod | thallium flux FluoZin2, ouabain; baseline-ratio fluorescence slope, 10–20 s after thallium | thallium flux rate (normalised fluorescence) at 10 µM | 3,700 compounds, 46% hits;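 active means thallium flux rate significantly above the same plate's solvent-only control wells, beyond their mean plus 3 SD; inconclusive means the two replicate wells gave conflicting results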
KCC2 ouabain: confirmation of human KCC2 modulators with ouabain; shares compounds with Cl transport mod; HEK293-KCC2, thallium flux FluoZin2 fluorescence; bidirectional: low = inhibitor, high = activator; 3,700 compounds, 48% hits; raw Tl+ flux slope (below DMSO = inhibition, above = activation) at 10 µM;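 active means thallium flux slope beyond 3 SD from same-plate DMSO control mean in most replicates, usually higher, sometimes lower; inconclusive means repeat tests gave conflicting results; inactive means no significant difference from controls in most replicates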;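 further: slope of initial-normalized fluorescence between seconds 10 and 20 after thallium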
HEK293 Tl flux2: counter-screen for KCC2 modulators: effect in parental HEK293 cells; shares compounds with Cl transport mod; thallium flux slope at 10 µM; 3,700 compounds, 33% hits; AID 1718; thallium flux FluoZin-2 fluorescence slope;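 active means thallium flux slope above the same plate's solvent-control mean plus 3 SD in both duplicate wells; inconclusive means duplicate wells that disagreed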;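 further: run without ouabain in cells lacking the KCC2 cotransporter; slope of fluorescence scaled to its starting value between 10 and 20 s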
* hit, by the source's call.

For CCOC(=O)CNC(=O)C(Cc1ccccc1)NC(=O)OCc1ccccc1 (stereo not given) the results were Cl transport mod -5.5*, MT stabilize HCS 2, WT yeast gro inh -28, Pf gametocyte 0, b-catenin transl -2, KCC2 sec1 0.0063, KCC2 bumet counter 0.0052, KCC2 sec2 0.025*, HEK293 Tl flux 0.007, KCC2 ouabain inconclusive and HEK293 Tl flux2 0.011.
Cc1ccc(OCC(=O)c2c[nH]c3ccccc23)c([N+](=O)[O-])n1 was read as Cl transport mod -1.1, MT stabilize HCS 3, WT yeast gro inh -7, Pf gametocyte -11 and b-catenin transl -1.
Screening COC(=O)c1sc(NC(=S)NC(=O)c2ccccc2C)nc1C returned Cl transport mod 92*, MT stabilize HCS 1, WT yeast gro inh 20, Pf gametocyte 14, b-catenin transl 2, KCC2 sec1 0.05*, KCC2 bumet counter 0.15*, KCC2 sec2 0.042*, HEK293 Tl flux 0.1*, KCC2 ouabain 0.088* and HEK293 Tl flux2 0.033*.
Screening O=C(Nc1nc(=O)n(C(=O)c2cccc(C(F)(F)F)c2)s1)c1ccccc1 returned Cl transport mod -4.3*, Pf gametocyte -5, b-catenin transl 1, KCC2 sec1 0.0057, KCC2 bumet counter 0.0044, KCC2 sec2 0.024*, HEK293 Tl flux 0.0069, KCC2 ouabain 0.016* and HEK293 Tl flux2 0.0093.
For COCCn1c(SCC(=O)Nc2ccc(Cl)c(S(=O)(=O)N(C)C)c2)nc2ccccc21 the results were Cl transport mod 0.29, MT stabilize HCS 3, WT yeast gro inh 15 and b-catenin transl -5.
CCO[C@@H]1OC(C(=O)N2CCCCCCC2)=C[C@H](C2CCCCC2)[C@H]1CCCO was read as Cl transport mod 0.062, MT stabilize HCS 2, WT yeast gro inh 29, Pf gametocyte 1 and b-catenin transl 0.
For Cc1ccccc1CC1CCN(CCCNC(=O)Nc2ccccc2)CC1 the results were Pf gametocyte 5.
Screening COc1ccccc1CNC(=O)c1ccccc1N returned Cl transport mod -0.04, MT stabilize HCS 1 and WT yeast gro inh 9.
Fc1ccccc1Oc1nc(-c2ccncc2)nc2ccccc12 was read as Cl transport mod -0.19, Pf gametocyte 9 and b-catenin transl -4.
Screening Cc1nc(N2CCOCC2)[nH]c(=O)c1C(O)C(Cl)(Cl)Cl (stereo not given) returned Cl transport mod -0.8, Pf gametocyte -4 and b-catenin transl 1.
`C=C(C)c1cccc(C(C)(C)NC(=O)N2CCC(C(N)=O)CC2)c1` gave Cl transport mod -3.2*, MT stabilize HCS 3, WT yeast gro inh 3, Pf gametocyte 6, b-catenin transl -2, KCC2 sec1 0.0066, KCC2 bumet counter inconclusive, KCC2 sec2 0.034, HEK293 Tl flux 0.0081, KCC2 ouabain 0.019 and HEK293 Tl flux2 0.012.
For C=CCN1C(=O)/C(=C/c2ccc(OC(C)=O)c(OCC)c2[N+](=O)[O-])SC1=S the results were Cl transport mod -3.4*, MT stabilize HCS 3, WT yeast gro inh 97*, Pf gametocyte -36, b-catenin transl 4, KCC2 sec1 0.0058*, KCC2 bumet counter 0.0067, KCC2 sec2 0.031, HEK293 Tl flux 0.005*, KCC2 ouabain inconclusive and HEK293 Tl flux2 0.01.

From PubChem BioAssay
